Experimental data collected from several papers.
Protocols differ between the studies behind these lines.
CYP2C19: Cytochrome P450 2C19 (CYP2C19, Homo sapiens, UniProt P33261)

C=CCn1c(=O)c2cnc(Nc3ccc(N4CCN(C)CC4)cc3)nc2n1-c1ccc2c(n1)[C@@](O)(CC)CC2 — clearance (dog, plasma; intravenous, 3 mg/kg): 46 mL/min/kg
OB(O)c1csc2ccccc12 — viability (HFF-1; cell growth or viability, resazurin; 50 µM, 24 h): > 75%
CN(C)C(=O)c1cc2cnc(Nc3ccc(-c4ccc5c(=O)cc(N6CCOCC6)oc5c4)cc3)nc2n1C1CCCC1.Cl — CL/F (BALB/c mouse, plasma; intravenous, 2 mg/kg): 11.7 mL/min/kg
NCc1ccc(-c2nn(Cc3ccncc3)c3ccccc23)o1 — C0 (male CD-1 mouse, plasma; intravenous, 5 mg/kg): 1360 ng/mL
CSc1ccccc1C(=O)NCCn1cc(C(=O)NCc2cccc(C)n2)c(=O)c2cc3c(cc21)OCO3 — IC50 (CYP2C19; enzyme activity, inhibitor; human, liver microsomes; 20 min, without NADPH, with preincubation): > 100 µM
O=c1[nH]cc(F)c(=O)[nH]1 — viability (A549; cell growth or viability, CCK-8; 50 µM): 27.3%
[N-]=[N+]=N[C@]1(CO)O[C@@H](n2ccc(N)nc2=O)[C@@H](F)[C@@H]1O — CC50 (A549; cell growth or viability, ATP luminescence; 72 h): > 50 µM
C[C@H]1Oc2cc(cnc2N)-c2c(nn(C)c2C#N)CN(C)C(=O)c2ccc(F)cc21 — Tmax (male Sprague-Dawley rat, plasma; oral, 5 mg/kg, single dose): 1.5 h
CCC(CC)COC(=O)[C@H](C)N[P@](=O)(OC[C@H]1O[C@@](C#N)(c2ccc3c(N)ncnn23)[C@H](O)[C@@H]1O)Oc1ccccc1 — CC50 (A549; cell growth or viability, resazurin; 72 h): 25 µM
CSc1ccccc1C(=O)NCCn1cc(C(=O)NCc2cccc(C)n2)c(=O)c2cc3c(cc21)OC(F)(F)O3 — IC50 (CYP2C19; enzyme activity, inhibitor; human, liver microsomes; 20 min, without NADPH, with preincubation): > 100 µM
CN(CCOc1ccc(CC2SC(=O)NC2=O)cc1)c1ccccn1 (stereo not drawn) — CC50 (A549; cell growth or viability, resazurin; 72 h): 100 µM
O=C(CCCCCCC(=O)Nc1ccccc1)NO — IC50 (CYP2C19; enzyme activity, inhibitor, fluorescence): 3.26 µM
